Data on three compounds can be found in ChEMBL document CHEMBL4725354 (J Med Chem, 2020).

Series [1] has as its target T1, Broad substrate specificity ATP-binding cassette transporter ABCG2 (Homo sapiens, UniProt Q9UNQ0).
T1 sequence (Q9UNQ0 whole entry): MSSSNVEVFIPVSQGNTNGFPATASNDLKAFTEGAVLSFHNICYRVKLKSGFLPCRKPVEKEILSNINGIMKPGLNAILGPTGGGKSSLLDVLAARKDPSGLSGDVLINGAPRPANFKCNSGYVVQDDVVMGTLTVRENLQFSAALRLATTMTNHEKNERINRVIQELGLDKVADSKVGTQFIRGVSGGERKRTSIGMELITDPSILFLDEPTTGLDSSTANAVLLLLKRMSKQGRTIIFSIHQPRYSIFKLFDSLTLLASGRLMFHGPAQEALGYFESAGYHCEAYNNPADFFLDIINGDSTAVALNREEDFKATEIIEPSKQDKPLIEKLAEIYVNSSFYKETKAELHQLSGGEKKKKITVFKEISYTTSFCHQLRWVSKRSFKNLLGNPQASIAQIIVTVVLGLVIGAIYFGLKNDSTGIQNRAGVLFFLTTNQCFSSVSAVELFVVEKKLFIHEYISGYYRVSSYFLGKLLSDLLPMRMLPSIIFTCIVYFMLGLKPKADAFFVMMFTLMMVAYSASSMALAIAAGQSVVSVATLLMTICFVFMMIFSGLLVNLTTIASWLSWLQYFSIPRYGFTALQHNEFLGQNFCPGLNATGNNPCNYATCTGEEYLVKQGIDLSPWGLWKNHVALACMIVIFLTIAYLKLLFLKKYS
Nature of the series: Inhibition of human ABCG2 expressed in MDCK2 cells co-expressing GFP preincubated for 30 mins followed by Hoechst 33342 addition and measured every 60 sec for 120 mins by fluorescence assay. In kind it is cell-based, MDCK-II. Put shortly:
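MDCK II cells transfected with human ABCG2 cDNA C-terminally fused to GFP. Hoechst 33342 added at 1 µM final. Fluorescence (ex 355, em 460 nm) read every 60 s for 120 min. Steady-state means vs log concentration fitted by 3- or 4-parameter logistic to give IC50.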

The target in series [2] is T2, ABCG2 (Homo sapiens, UniProt Q9UNQ0).
T2 sequence (Q9UNQ0 whole entry): T1 sequence (Q9UNQ0 whole entry)
Nature of the series: Inhibition of human ABCG2 expressed in MDCK2 cells co-expressing GFP preincubated for 30 mins followed by Hoechst 33342 addition and measured every 60 sec for 120 mins by fluorescence assay relative to control. In kind it is cell-based, MDCK-II. To be noted: probe Hoechst 33342, read-out: Imax. Put shortly: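 MDCK II cells transfected with human ABCG2 cDNA C-terminally fused to GFP. Steady-state means vs log concentration fitted by 3- or 4-parameter logistic to give IC50.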

Series [3] deals with T1, Broad substrate specificity ATP-binding cassette transporter ABCG2. Nature of the series: Inhibition of human ABCG2 expressed in MDCK2 cells co-expressing GFP preincubated for 15 mins followed by pheophorbideA addition and measured after 2 hrs by flow cytometric analysis. The format is cell-based, MDCK-II. Put shortly:
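Pheophorbide A added to 0.5 µM final and incubated 2 h. Read by flow cytometry (ex 488, em 695/50 nm); GFP expression checked at 525/30 nm. IC50 from 3- or 4-parameter logistic fit.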

Series [4] has as its target T2, ABCG2. Description: Inhibition of human ABCG2 expressed in MDCK2 cells co-expressing GFP preincubated for 15 mins followed by pheophorbideA addition and measured after 2 hrs by flow cytometric analysis relative to control. The format is cell-based, MDCK-II. To be noted: probe pheophorbide A, read-out: Imax.
Series [5] concerns the target T3, ATP-dependent translocase ABCB1 (Homo sapiens, UniProt P08183). Description: Inhibition of human ABCB1 expressed in A2780/ADR cells preincubated for 30 mins followed by calcein AM addition and measured every 60 secs for 60 mins by fluorescence assay. In kind it is cell-based. Put shortly: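 ABCB1 in A2780/ADR cells (kept resistant by one passage in 1 µM doxorubicin every 10 passages). 30,000 cells per well in Krebs-HEPES buffer, preincubated 30 min at 37 °C with inhibitor. Calcein AM added from a 3.125 µM solution. Fluorescence (ex 485, em 520 nm) read every 60 s for 60 min. Initial linear slopes vs log concentration fitted to give IC50.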

In series [6] the target is T3, ATP-dependent translocase ABCB1. Nature of the series: Inhibition of human ABCB1-mediated multidrug resistance in human A2780/ADR cells assessed as potentiation of doxorubicin-induced cytotoxicity by measuring half maximal reversal concentration after 72 hrs by MTT assay. The format is cell-based.
In series [7] the target is Multidrug resistance-associated protein 1 (Homo sapiens, UniProt P33527). Description: Inhibition of human ABCC1-mediated multidrug resistance in MDCK2 cells assessed as potentiation of doxorubicin-induced cytotoxicity by measuring half maximal reversal concentration after 72 hrs by MTT assay. To be noted: mdck-ii. In kind it is cell-based. Background: Formazan colour is commonly taken as a measure of viable cells.
Multidrug resistance-associated protein 1, sequence (P33527 whole entry): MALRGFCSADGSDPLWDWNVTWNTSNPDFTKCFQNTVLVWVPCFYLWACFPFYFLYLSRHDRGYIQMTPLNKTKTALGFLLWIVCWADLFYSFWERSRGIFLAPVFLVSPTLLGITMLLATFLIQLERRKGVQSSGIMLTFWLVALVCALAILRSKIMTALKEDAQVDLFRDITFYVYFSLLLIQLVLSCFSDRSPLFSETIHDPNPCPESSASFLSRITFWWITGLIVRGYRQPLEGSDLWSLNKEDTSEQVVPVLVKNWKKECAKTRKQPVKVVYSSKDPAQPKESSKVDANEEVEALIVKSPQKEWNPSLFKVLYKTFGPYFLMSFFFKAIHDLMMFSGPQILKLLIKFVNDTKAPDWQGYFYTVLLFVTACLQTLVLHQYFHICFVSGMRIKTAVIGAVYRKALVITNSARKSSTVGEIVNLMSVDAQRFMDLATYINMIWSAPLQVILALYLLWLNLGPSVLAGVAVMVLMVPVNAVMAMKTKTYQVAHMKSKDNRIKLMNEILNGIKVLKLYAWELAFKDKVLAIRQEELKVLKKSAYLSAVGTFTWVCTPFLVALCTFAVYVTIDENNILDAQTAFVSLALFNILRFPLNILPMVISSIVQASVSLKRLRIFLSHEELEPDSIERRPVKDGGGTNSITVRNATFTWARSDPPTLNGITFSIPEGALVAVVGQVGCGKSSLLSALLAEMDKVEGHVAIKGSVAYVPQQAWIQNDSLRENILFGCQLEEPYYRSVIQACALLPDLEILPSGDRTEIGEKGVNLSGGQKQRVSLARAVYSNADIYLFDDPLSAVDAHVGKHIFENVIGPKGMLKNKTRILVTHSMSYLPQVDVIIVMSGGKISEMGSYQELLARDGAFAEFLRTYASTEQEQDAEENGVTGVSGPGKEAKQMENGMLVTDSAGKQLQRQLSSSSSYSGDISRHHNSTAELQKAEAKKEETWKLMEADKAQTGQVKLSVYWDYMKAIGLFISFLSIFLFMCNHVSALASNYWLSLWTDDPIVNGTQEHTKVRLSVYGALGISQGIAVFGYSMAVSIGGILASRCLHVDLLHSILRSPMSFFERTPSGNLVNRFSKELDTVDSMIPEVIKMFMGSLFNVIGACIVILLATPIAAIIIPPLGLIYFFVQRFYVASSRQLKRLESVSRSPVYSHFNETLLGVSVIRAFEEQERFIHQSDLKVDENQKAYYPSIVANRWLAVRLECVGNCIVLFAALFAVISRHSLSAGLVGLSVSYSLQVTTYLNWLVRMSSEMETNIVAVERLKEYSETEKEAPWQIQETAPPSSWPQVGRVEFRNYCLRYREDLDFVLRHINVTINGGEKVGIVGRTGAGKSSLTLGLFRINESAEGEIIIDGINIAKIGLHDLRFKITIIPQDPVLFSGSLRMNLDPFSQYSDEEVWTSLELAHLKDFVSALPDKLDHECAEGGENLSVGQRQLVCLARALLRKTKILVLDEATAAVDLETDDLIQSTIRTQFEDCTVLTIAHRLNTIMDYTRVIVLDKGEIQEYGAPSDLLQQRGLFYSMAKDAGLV

Series [8] relates to MDCK-II. Description: Cytotoxicity against MDCK2 cells over expressing human ABCG2 at 10 uM assessed as reduction in cell viability after 72 hrs by MTT assay. In kind it is ADME, cell-based, Canis lupus familiaris. To be noted: dog. Put shortly:
(§1)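 Single-concentration screen at 10 µM in MDCK II BCRP and parental MDCK II cells. MTT assay, 72 h at 37 °C, 5% CO2. Viability referenced to culture medium (100%) and 10% DMSO (0%). Mean ± SEM of at least three independent experiments with duplicates.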

The subject of series [9] is MDCK-II. Description: Cytotoxicity against MDCK2 cells assessed as reduction in cell viability at 10 uM after 72 hrs by MTT assay. The format is cell-based, Canis lupus familiaris. To be noted: dog. Summed up: as §1
Series [10] in a line: Growth inhibition of MDCK2 cells over expressing human ABCG2 after 72 hrs by MTT assay. The format is ADME, cell-based, Canis lupus familiaris, MDCK-II. To be noted: dog, MDCK2 cells overexpressing human ABCG2. Put shortly: (§2)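 MTT viability assay. Compound dilutions in culture medium (3.2 to 1000 µM as prepared). About 2,000 cells per well, 72 h at 37 °C, 5% CO2. Culture medium set as 100% and 10% DMSO as 0% viability. MTT added for 1 h, formazan dissolved in DMSO, absorbance read at 570 nm with 690 nm background. GI50 from nonlinear regression of absorbance vs log concentration; at least three independent experiments, duplicates, mean ± SEM.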

A short description of series [11]: Growth inhibition of MDCK2 cells after 72 hrs by MTT assay. The format is cell-based, Canis lupus familiaris, MDCK-II. To be noted: dog. Put shortly:
as §2

In series [12] the test system is ABCG2. Nature of the series: Therapeutic ratio of GI50 for Growth inhibition of MDCK2 cells over expressing human ABCG2 to IC50 for inhibition of human ABCG2 expressed in MDCK2 cells co-expressing GFP preincubated for 30 mins followed by Hoechst 33342 addition and measured every 60 sec for 120 mins by fluorescence assay. In kind it is toxicity, cell-based. To be noted: dog, MDCK2 cells overexpressing human ABCG2, probe Hoechst 33342; read-out: TI.

Series [13] relates to ABCG2. Nature of the series: Therapeutic ratio of GI50 for Growth inhibition of MDCK2 cells over expressing human ABCG2 to IC50 for inhibition of human ABCG2 expressed in MDCK2 cells co-expressing GFP preincubated for 15 mins followed by pheophorbideA addition and measured after 2 hrs by flow cytometric analysis. The format is toxicity, cell-based. To be noted: dog, MDCK2 cells overexpressing human ABCG2, probe pheophorbide A; read-out: TI. In general terms: Flow cytometry measures light scatter and fluorescence of single cells or particles in a stream.

Molecules are shown by their SMILES.

T3 sequence (P08183 whole entry): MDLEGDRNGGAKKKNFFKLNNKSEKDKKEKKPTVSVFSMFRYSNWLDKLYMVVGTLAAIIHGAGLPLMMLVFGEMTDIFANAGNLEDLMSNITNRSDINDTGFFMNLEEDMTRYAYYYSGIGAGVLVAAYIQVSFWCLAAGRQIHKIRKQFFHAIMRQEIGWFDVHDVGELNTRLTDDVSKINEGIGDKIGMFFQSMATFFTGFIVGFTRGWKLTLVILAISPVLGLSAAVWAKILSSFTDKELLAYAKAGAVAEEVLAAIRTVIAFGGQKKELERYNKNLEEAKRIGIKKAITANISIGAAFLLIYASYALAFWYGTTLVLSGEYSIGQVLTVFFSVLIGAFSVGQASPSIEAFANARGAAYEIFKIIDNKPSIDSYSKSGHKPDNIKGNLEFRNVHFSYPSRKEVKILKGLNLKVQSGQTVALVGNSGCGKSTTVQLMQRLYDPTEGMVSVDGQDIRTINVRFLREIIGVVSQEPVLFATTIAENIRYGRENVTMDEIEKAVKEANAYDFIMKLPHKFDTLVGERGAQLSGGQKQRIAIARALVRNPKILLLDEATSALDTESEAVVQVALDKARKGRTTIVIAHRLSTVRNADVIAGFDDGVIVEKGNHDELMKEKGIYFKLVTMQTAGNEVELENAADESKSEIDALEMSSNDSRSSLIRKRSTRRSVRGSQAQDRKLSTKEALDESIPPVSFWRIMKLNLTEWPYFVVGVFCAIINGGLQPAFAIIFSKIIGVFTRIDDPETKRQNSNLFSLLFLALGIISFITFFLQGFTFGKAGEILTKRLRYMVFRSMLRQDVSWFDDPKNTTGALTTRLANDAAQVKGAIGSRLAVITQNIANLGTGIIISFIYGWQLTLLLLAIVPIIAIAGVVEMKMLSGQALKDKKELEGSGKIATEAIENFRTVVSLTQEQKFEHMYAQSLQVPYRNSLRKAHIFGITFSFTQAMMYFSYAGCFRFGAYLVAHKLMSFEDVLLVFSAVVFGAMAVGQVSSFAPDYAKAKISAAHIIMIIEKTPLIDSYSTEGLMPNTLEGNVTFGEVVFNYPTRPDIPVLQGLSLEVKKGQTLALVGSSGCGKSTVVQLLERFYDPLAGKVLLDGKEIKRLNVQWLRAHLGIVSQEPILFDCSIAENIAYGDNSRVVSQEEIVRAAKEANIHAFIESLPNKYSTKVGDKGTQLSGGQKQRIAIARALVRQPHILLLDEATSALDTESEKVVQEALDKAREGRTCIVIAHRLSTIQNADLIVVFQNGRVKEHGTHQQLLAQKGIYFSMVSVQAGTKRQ

`Cc1cc(Nc2cccc(Br)c2)nc(-c2ccccc2)n1`: the IC50 was 892 nM in series [1], 386 nM in series [3] and 7140 nM in series [5]. The Emax at 2 h came out at 100% on ABCG2 [2] and 83% on ABCG2 [4]. Also, the “inhibition (INH)” value in series [6] and in [7] was “Not Active” each time. The Activity entry in the series on MDCK-II [8] and with MDCK-II [9] was “Non-Toxic” throughout.
Regarding `COc1cc(Nc2cc(C)nc(-c3ccccc3)n2)ccc1Br`, the 50% inhibitory concentration (IC50) was 280 nM in series [1], 328 nM in [3] and 5030 nM in [5]. The results for the Emax at 2 h on ABCG2 [2] and on ABCG2 [4] were 100% and 53%, respectively. Further, the “inhibition (INH)” value in [6] and in [7] was “Not Active” each time. Further, the Activity entry in the series with MDCK-II [8] and in the series on MDCK-II [9] was “Non-Toxic” each time.
For `COc1ccc(Nc2cc(C)nc(-c3ccccc3)n2)cc1C(F)(F)F`, the IC50 in series [1] is 598 nM; in series [3] it was 544 nM; in [5] it was 7300 nM. The Emax at 2 h was found to be 100% at ABCG2 [2] and 83% on ABCG2 [4]. Moreover, the “inhibition (INH)” value in series [6] and in series [7] was “Not Active” in each case. The GI50 at 72 h in series [10] stood at 8400 nM; in [11] it was 10100 nM. Also, in the series with ABCG2 [12], the selectivity ratio worked out at 14. In the series with ABCG2 [13], the selectivity ratio at 2 h is 15. Also, the Activity entry with MDCK-II [8] and in the series with MDCK-II [9] was “Toxic” in each case.

For orientation: IC50 means the point on the concentration scale where inhibition reaches its midpoint. As usually defined, the GI50 is the concentration that inhibits growth by half.
